Measurements taken from ChEMBL document CHEMBL5038617, “1,2,4-Triazole-3-thione compounds with a 4-ethyl alkyl/aryl sulfide substituent are broad-spectrum metallo-β-lactamase inhibitors with re-sensitization activity” (Eur J Med Chem, 2021).

Key:
Bacteria [1] = assay: Inhibition of bacterial Metallo-beta-lactamase IMP-1 (unknown origin) assessed as substrate hydrolysis at 100 uM using meropenem as substrate by UV-visible spectrometry analysis
Procedure, shortened: (§1)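 Purified MBL enzyme at 1–70 nM final, in 50 mM HEPES pH 7.5 at 30 °C with 0.5% DMSO. Reporter substrate 150 µM imipenem or meropenem; hydrolysis read at 300 nm. […] Ki measured when inhibition exceeded 75%, by competitive-model v0/vi vs [I] slope or Dixon plot. Some runs used 10 min enzyme–inhibitor preincubation. Triplicate.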

Bacteria [2] = assay: Inhibition of bacterial Metallo-beta-lactamase VIM-1 (unknown origin) assessed as substrate hydrolysis at 100 uM using meropenem as substrate by UV-visible spectrometry analysis; procedure, shortened: as §1
Bacteria [3] = assay: Inhibition of bacterial Metallo-beta-lactamase VIM-4 (unknown origin) assessed as substrate hydrolysis at 100 uM using meropenem as substrate by UV-visible spectrometry analysis; procedure, shortened: as §1
Bacteria [4] = assay: Inhibition of bacterial Metallo-beta-lactamase VIM-2 (unknown origin) assessed as substrate hydrolysis at 100 uM using meropenem as substrate by UV-visible spectrometry analysis; procedure, shortened: as §1
Bacteria [5] = assay: Inhibition of bacterial New Delhi metallo-beta-lactamase 1 (unknown origin) assessed as substrate hydrolysis at 100 uM using meropenem as substrate by UV-visible spectrometry analysis; procedure, shortened: as §1
Klebsiella pneumoniae [6] = assay: Synergistic antibacterial activity against Klebsiella pneumonia VA 416/02 clinical isolate strain producing Metallo-beta-lactamase VIM-4 assessed as meropenem MIC in presence of meropenem incubated for 24 hrs by broth microdilution method; settings: VA 416/02, 24 h
Klebsiella pneumoniae [7] = assay: Synergistic antibacterial activity against Klebsiella pneumonia 7023 clinical isolate strain producing Metallo-beta-lactamase VIM-1 assessed as meropenem MIC in presence of meropenem incubated for 24 hrs by broth microdilution method; assay type: functional
Procedure, shortened: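 CLSI broth microdilution in Mueller-Hinton broth with 5 × 10^4 CFU/well. Meropenem two-fold serial dilutions tested with and without inhibitor fixed at 32 µg/mL, inhibitor added before antibiotic. DMSO ≤1%. […] Growth controls included. Triplicate.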

[8] = Inhibition of bacterial Metallo-beta-lactamase VIM-2 (unknown origin) assessed as substrate hydrolysis using meropenem as substrate by UV-visible spectrometry analysis; design: species or system Bacteria; procedure, shortened: as §1
[9] = Inhibition of bacterial Metallo-beta-lactamase VIM-1 (unknown origin) assessed as substrate hydrolysis using meropenem as substrate by UV-visible spectrometry analysis; design: species or system Bacteria; procedure, shortened: as §1
[10] = Inhibition of bacterial Metallo-beta-lactamase VIM-4 (unknown origin) assessed as substrate hydrolysis using meropenem as substrate by UV-visible spectrometry analysis; design: species or system Bacteria; procedure, shortened: as §1
[11] = Inhibition of bacterial Metallo-beta-lactamase IMP-1 (unknown origin) assessed as substrate hydrolysis using meropenem as substrate by UV-visible spectrometry analysis; design: species or system Bacteria; procedure, shortened: as §1
[12] = Inhibition of bacterial New Delhi metallo-beta-lactamase 1 (unknown origin) assessed as substrate hydrolysis using meropenem as substrate by UV-visible spectrometry analysis; design: species or system Bacteria; procedure, shortened: as §1
HeLa = assay: Cytotoxicity against human HeLa cells assessed as LDH release measured after 24 hrs by CytoTox96 nonradioactive assay; assay type: functional, cell-based
Procedure, shortened: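 HeLa cells (20,000/well) incubated 24 h at 37 °C, 5% CO2 in DMEM with 10% FBS, 4.5 mg/mL glucose and 2 mM L-glutamine, with compound up to 250 µM. LDH release measured. Medium-only control and Triton X-100 maximum-release control included. % cytotoxicity = 100 × sample/maximum release. IC50 taken as 50% cytotoxicity.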

[13] = Cytotoxicity against human PBMC cells assessed as cell viability measured after 24 hrs by flowcytometry method; assay type: toxicity, cell-based; settings: human, PBMC cells
Procedure, shortened: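 PBMC from four individual donors were isolated by density centrifugation, frozen, thawed and resuspended at 1.10e6/mL in RPMI with 10% FBS. Compound added from 20 mM DMSO stock by serial dilution in RPMI; final concentrations 500–7.8 µM, in duplicate. After 24 h, live cells counted by flow cytometry using FSC/SSC gating. IC50 calculated for each donor.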

SMILES	inhibition (Bacteria [1]) [%]	inhibition (Bacteria [2]) [%]	inhibition (Bacteria [3]) [%]	inhibition (Bacteria [4]) [%]	inhibition (Bacteria [5]) [%]	MIC (Klebsiella pneumoniae [6]) [µg/mL]	MIC (Klebsiella pneumoniae [7]) [µg/mL]	Ki [8] [nM]	Ki [9] [nM]	Ki [10] [nM]	Ki [11] [nM]	Ki [12] [nM]	IC50 (HeLa) [nM]	IC50 at 24 h [13] [nM]
S=c1[nH]nc(-c2ccccc2)n1CCSc1nc(-c2ccccc2)n[nH]1	32	< 30	52	44	< 30	–	–	–	–	–	–	–	–	–
S=c1[nH]nc(-c2ccccc2)n1CCCSc1ccccc1	46	–	–	–	42	1	2	1350	2980	4850	–	–	–	–
Fc1ccc(CSCCn2c(-c3ccccc3)n[nH]c2=S)cc1	–	–	–	–	–	2	8	830	2220	1110	9660	15100	–	–
FC(F)(F)c1cc(SCCn2c(-c3ccccc3)n[nH]c2=S)c2ccccc2n1	< 30	37	< 30	< 30	–	–	–	–	–	–	–	12900	–	–
Cc1nnc(SCCn2c(-c3ccccc3)n[nH]c2=S)s1	< 30	–	–	56	< 30	2	2	–	2170	2950	–	–	–	–
O=C(O)C(CSCCn1c(-c2cccc(-c3ccccc3)c2)n[nH]c1=S)c1ccccc1 (stereo unspecified)	56	–	–	–	–	2	4	370	1390	210	–	20300	–	–
Fc1ccc(CSCCn2c(-c3ccccc3)n[nH]c2=S)c(F)c1	–	–	–	–	–	1	2	940	1330	1180	8670	12000	–	–
Cc1ccccc1-c1n[nH]c(=S)n1CCSCc1ccccc1	–	–	–	–	–	2	4	800	400	500	44000	13000	121000	–
O=C(O)CSCCn1c(-c2ccccc2)n[nH]c1=S	< 30	–	–	–	40	4	2	810	2360	710	–	–	–	–
S=c1[nH]nc(-c2ccccc2)n1CCSCCc1ccccc1	–	–	–	–	–	1	2	1760	460	430	17700	21100	–	–
O=C(O)C(CSCCn1c(-c2ccccc2)n[nH]c1=S)c1ccccc1 (stereo unspecified)	–	–	–	–	–	4	2	600	480	220	35000	6000	> 250000	–
COc1ccc(O)c(-c2n[nH]c(=S)n2CCSCc2ccccc2)c1	63	–	–	–	46	2	2	1650	180	600	–	–	–	–
Fc1ccccc1CSCCn1c(-c2ccccc2)n[nH]c1=S	–	–	–	–	–	2	1	280	590	320	12100	11900	165000	175000
O=C(O)C(SCCn1c(-c2ccccc2)n[nH]c1=S)c1ccccc1 (stereo unspecified)	30	–	–	–	40	2	4	190	1650	210	–	–	–	–
S=c1[nH]nc(-c2ccccc2)n1CCSc1ccccc1	–	–	–	–	–	1	1	1570	1260	540	3350	11000	–	–
S=c1[nH]nc(-c2ccccc2)n1CCSc1nc2ccccc2s1	47	< 30	44	30	< 30	–	–	–	–	–	–	–	–	–
O=C(O)CCSCCn1c(-c2ccccc2)n[nH]c1=S	67	–	–	–	59	1	2	1910	1990	1980	–	–	–	–
O=[N+]([O-])c1ccccc1CSCCn1c(-c2ccccc2)n[nH]c1=S	72	–	–	–	–	1	2	570	480	560	19000	13200	–	–
O=[N+]([O-])c1ccc(CSCCn2c(-c3ccccc3)n[nH]c2=S)cc1	–	–	–	–	–	1	2	1290	430	880	3630	11100	–	–
Nc1ccccc1SCCn1c(-c2ccccc2)n[nH]c1=S	–	–	–	–	–	2	4	1150	470	410	22200	16300	–	–
S=c1[nH]nc(-c2ccccc2)n1CCOCc1ccccc1	42	–	–	–	33	2	4	3160	1020	2060	–	–	–	–
S=c1[nH]nc(-c2ccc(OCc3ccccc3)cc2)n1CCSCc1ccccc1	60	–	–	< 30	< 30	–	–	–	2240	1040	–	–	–	–
S=c1[nH]nc(-c2ccccc2)n1CCSc1cccc2ccccc12	< 30	–	–	–	< 30	16	8	1000	480	250	–	–	–	–
S=c1[nH]nc(-c2ccccc2-c2ccccc2)n1CCSCc1ccccc1	35	–	–	< 30	< 30	–	–	–	–	–	–	–	–	–
